High-throughput results (PubChem)
Only some compounds are listed: those with a hit (about 3.7% of all), similar ones and a draw of the others.
Kir21 inh = inhibitors of mouse Kir2.1 inward-rectifier potassium channel; P35561; HEK293-Kir2.1, FluxOR thallium flux fluorescence; hits give low values; B-score at 10 µM; hit rate 0.85% among 310,000; AID 1672;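 active = fluorescence ratio B-score at or below minus 3 SD of library scores, with starting-brightness B-score within 2 SD, cut at about -4.2 in these data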;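 note: channel flux triggered by added potassium and thallium sulfate stimulus; B-score of peak minus minimum fluorescence over baseline after thallium stimulus; more negative B-score means stronger Kir2.1 block with less thallium influx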
hERG rescue = hERG (human) protection from proarrhythmic block; Q12809; CHO-hERG, FluxOR thallium flux, dofetilide IC70 present; activation (rescue from dofetilide block), less the hit threshold, % at 10 µM; hit rate 0.51% among 310,000;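 active = activation above the mean of controls blocked by dofetilide plus 5 SD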;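 note: thallium influx through hERG after potassium depolarization seen as dye fluorescence rise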
Target sequence (Q12809 whole entry, looked up): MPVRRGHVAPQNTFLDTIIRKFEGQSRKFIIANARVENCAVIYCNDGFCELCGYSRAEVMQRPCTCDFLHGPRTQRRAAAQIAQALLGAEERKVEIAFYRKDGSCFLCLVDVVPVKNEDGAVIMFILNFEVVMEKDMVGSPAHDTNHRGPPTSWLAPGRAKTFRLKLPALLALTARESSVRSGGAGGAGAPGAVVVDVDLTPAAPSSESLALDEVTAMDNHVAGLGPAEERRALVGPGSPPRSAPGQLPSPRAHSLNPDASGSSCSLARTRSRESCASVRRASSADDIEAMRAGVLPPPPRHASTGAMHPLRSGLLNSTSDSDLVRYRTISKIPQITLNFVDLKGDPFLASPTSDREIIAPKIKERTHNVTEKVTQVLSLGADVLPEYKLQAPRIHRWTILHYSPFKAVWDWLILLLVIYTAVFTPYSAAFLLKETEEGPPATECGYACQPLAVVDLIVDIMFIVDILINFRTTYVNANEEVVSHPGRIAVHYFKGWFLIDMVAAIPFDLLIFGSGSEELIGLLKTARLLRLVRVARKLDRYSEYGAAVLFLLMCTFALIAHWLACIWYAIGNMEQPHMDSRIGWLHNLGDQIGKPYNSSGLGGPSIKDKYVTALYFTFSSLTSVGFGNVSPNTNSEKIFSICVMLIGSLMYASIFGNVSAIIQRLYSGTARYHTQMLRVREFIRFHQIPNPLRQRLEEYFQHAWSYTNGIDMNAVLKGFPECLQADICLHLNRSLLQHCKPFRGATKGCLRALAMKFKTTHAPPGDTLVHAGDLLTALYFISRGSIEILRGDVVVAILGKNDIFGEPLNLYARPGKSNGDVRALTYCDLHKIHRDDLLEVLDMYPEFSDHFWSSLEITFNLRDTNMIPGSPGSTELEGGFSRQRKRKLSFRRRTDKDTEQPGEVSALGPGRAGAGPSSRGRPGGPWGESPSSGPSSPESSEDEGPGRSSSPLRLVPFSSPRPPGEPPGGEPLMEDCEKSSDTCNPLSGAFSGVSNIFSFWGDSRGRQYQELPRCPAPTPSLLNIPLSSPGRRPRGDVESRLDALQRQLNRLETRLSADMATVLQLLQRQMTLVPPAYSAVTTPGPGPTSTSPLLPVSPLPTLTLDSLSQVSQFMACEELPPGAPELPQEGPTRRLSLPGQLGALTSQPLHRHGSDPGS
KCNQ1 pot = potentiators or activators of human KCNQ1 potassium channel; P51787; CHO-K1 KCNQ1, thallium flux FluxOR fluorescence; hits give high values; B-score at 10 µM; hit rate 0.35% among 310,000; AID 2648;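 active = fluorescence ratio B-score, a plate-corrected score, at least three library SD, with initial intensity B-score within 5 SD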
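Assay system: CHO-K1 cells stably expressing KCNQ1. Medium: assay buffer for compound exposure, DMSO matched across wells. Timing: 37 °C overnight plating, 90-min dark dye load, 20-min compound pretreatment. Signal: kinetic FluxOR fluorescence, 10 s baseline plus 110 s post-stimulus.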
KCNQ1 block = inhibitors of human KCNQ1 potassium channel | P51787 | CHO-K1 KCNQ1, FluxOR thallium flux fluorescence; hits give high values | B-score at 10 µM | hit rate 1.3% among 310,000 | AID 2642;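 active = compounds whose thallium flux B-score, printed positive for inhibition, exceeds three library SD while starting fluorescence stays within three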;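 note: channel opened by potassium depolarization with thallium stimulus after 20 min compound exposure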
KCNK3 inh = human KCNK3 channel inhibition, primary screen; B-score at 10 µM; O14649; hit rate 0.84% among 340,000; CHO-KCNK3 thallium flux, FluxOR fluorescence; hits give low values; AID 602410;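 active = B-score under library mean minus 4 SD, starting fluorescence ratio at most library mean plus 5 SD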;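 note: more negative B-score means stronger inhibition of thallium flux through KCNK3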
KCNK9 block = human KCNK9 channel inhibition; AID 488922; B-score at 10 µM; Q9NPC2; HEK293 KCNK9, FluxOR thallium flux fluorescence; hits give low values; hit rate 1.2% among 310,000;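 active = ratio B-score over 3 SD below the library mean, with starting fluorescence within 5 SD of its mean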;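 note: negative B-score means less thallium flux so channel inhibition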
KCNK9 block conf = confirmation of human KCNK9 potassium channel inhibitors | inhibition, % at 10 µM | HEK293 KCNK9 cells, FluxOR thallium flux fluorescence | hit rate 43% among 4,900 | shares compounds with KCNK9 block;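 active = thallium signal inhibited by more than 5 SD of the compound-free buffer control wells, on both duplicate plates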;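 note: 0% = assay buffer control wells without compound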
Kir21 sel = selectivity of KCNK9 modulators against mouse Kir2.1; shares compounds with KCNK9 block; Kir2.1 cells, FluxOR thallium flux fluorescence; inhibition, % at 10 µM; hit rate 4% among 4,900; AID 492993;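 active = thallium signal drop more than 5 SD beyond the mean of the no-compound control wells, seen in both duplicate plates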;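 note: signal is fluorescence rise after thallium addition divided by baseline fluorescence; plate controls were assay buffer only for no effect and full block by chlorpromazine control for full effect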
KCNK9 uninduced = second check of KCNK9 modulator effects in non-induced HEK293 cells; shares compounds with KCNK9 block; hit rate 40% among 4,900; inhibition, % at 10 µM; FluxOR thallium flux; AID 492997;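 active = thallium signal drop beyond 5 SD of the untreated control mean, on both duplicate plates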;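 note: plate controls were buffer only IC0 wells for no effect and SID17386958 at its maximal inhibitory level for full effect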
* = called active by the depositor; i = inactive; x = no result shown.

SMILES	Kir21 inh	hERG rescue	KCNQ1 pot	KCNQ1 block	KCNK3 inh	KCNK9 block	KCNK9 block conf	Kir21 sel	KCNK9 uninduced
CSc1nc(N(C)CCO)c2sc3nc(-c4ccco4)c4c(c3c2n1)CCC4	2.4	-5	i	i	i	i	x	x	x
CC/C(=N\NC(=S)Nc1ccc(OC)cc1)c1ccc(OC(F)F)cc1	0.22	0	i	i	i	i	i	i	i
O=C(NCCOc1ccc(Cl)cc1)c1ccc2ccccc2n1	-0.02	-10	i	i	i	i	i	i	i
CN1CCN(S(=O)(=O)c2cccc(C(=O)NCc3ccc(Cl)cc3)c2)CC1	0.88	-11	i	i	i	i	x	x	x
Cc1cc(Cl)ccc1OC(C)C(=O)N1CCCN(C(=O)C(C)Oc2ccc(Cl)cc2C)CC1 (stereo unspecified)	1	-6	i	i	i	-15*	58%*	i	30%*
CCOc1ccc(OCCN2CCCCC2)cc1	-0.42	-4	i	i	i	i	x	x	x
O=C(CCC(=O)N1CCCC1)Nc1nnc(C2CCCCC2)s1	0.58	-4	i	i	i	i	x	x	x
O=C(COc1ccc2ccccc2c1Br)Nc1ccncc1	-2.5	-4	i	i	i	i	x	x	x
CN(CC(=O)Nc1cccnc1)S(=O)(=O)c1ccc(Br)cc1	-0.72	-7	i	i	i	i	x	x	x
CCCOc1ccc(Cc2c(Cl)nc(SC)nc2OC)cc1	-1.6	-5	i	i	i	i	i	i	i
O=C(CCC(=O)Nc1ccc(Cl)cc1Cl)N/N=C/c1ccc([N+](=O)[O-])o1	-2.4	-8	i	i	x	i	x	x	x
O=C(NC(=S)N1CCCCC1)C12CC3CC(CC(C3)C1)C2	-2.7	-13	i	i	i	i	x	x	x
CC(NC(=O)Cn1nc(C(F)(F)F)c2c1CCC2)c1ccccc1 (stereo unspecified)	-0.17	-4	i	i	i	i	i	i	30%*
CCn1cc(C2=NC(C)(C)CO2)c2ccccc21	0.27	-8	i	i	i	i	i	i	i
O=C(Nc1ccccc1)c1ccccc1OCc1cccc([N+](=O)[O-])c1	0.34	-11	i	i	i	-12*	i	i	28%*
O=C(/C=C/c1ccccc1)N1c2ccccc2Sc2ccc(C(F)(F)F)cc21	0.11	-14	i	i	i	-9.2*	26%*	i	36%*
Oc1[nH]c2ccccc2c1N=NC(=S)N1CCOCC1	1.5	-21	i	i	i	-13*	54%*	i	45%*
CCOC(=O)N1CCC(N2CCCC(CO)(Cc3ccccc3C)C2)CC1 (stereo unspecified)	-1.4	-10	i	i	i	i	x	x	x
Cc1cc(C(=O)N2CCCC(C(=O)c3ccc4ccccc4c3)C2)nn1C (stereo unspecified)	-0.27	-6	i	i	i	i	i	i	i
COc1ccc(COCCN2CCN(S(=O)(=O)c3ccc(C)cc3)CCC2=O)cc1	-0.74	-6	i	i	x	i	x	x	x
O=[N+]([O-])c1ccc(-c2ccc(/C=N/Nc3nc(N4CCCCC4)nc(N4CCCCC4)n3)o2)cc1	1.1	-7	i	i	i	i	x	x	x
O=C(Nc1ncc(Cc2ccccc2)s1)c1cccs1	0.03	-7	i	i	i	i	x	x	x
Clc1ccc(CN2CCN(c3ncnc4scc(-c5cccs5)c34)CC2)cc1	-0.87	-23	i	7*	i	-13*	34%*	i	i
Cn1c(Oc2ccc(F)cc2)c(C=O)c2ccccc21	-2.5	-4	i	i	i	i	x	x	x
